Data as given in ChEMBL document CHEMBL1155475, “Semisynthesis and pharmacological activities of thyroxine analogs: Development of new angiogenesis modulators” (2010).

Assays:
Type in all cases: functional
Gallus gallus [1] = organism: Gallus gallus; experiment: Stimulation of angiogenesis of fertilized chicken egg membrane assessed as stimulation of blood vessel formation at 10 ug/CAM after 48 hrs by CAM assay
Procedure, shortened: (§1)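 Chick chorioallantoic membrane model. Filter disks are soaked in 3 mg/mL cortisone acetate in 95% ethanol, air-dried, then saturated with test agent, L-T4 or FGF, and placed on the CAM. Agents are tested at 10 µg/CAM. Tissue beneath the disk is harvested after 48 h and examined by stereomicroscope at 50× with digital image capture. Data are mean ± SEM, n = 8.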

Mus musculus = experiment: Stimulation of angiogenesis in Matrigel plug implanted C57BL/6 mouse assessed as increase of hemoglobin level after 14 days at 10 ug/plug by Matrigel assay
Procedure, shortened: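 Mouse subcutaneous Matrigel plug. Matrigel is kept cold and compound is added with or without agonist. Plugs are injected subcutaneously at three sites per animal, 100 µL total. On day 14 the plugs are collected, homogenized in ddH2O and centrifuged 4000 rpm for 10 min. Supernatant is mixed with Drabkin's reagent for 15–30 min, A540 is read, and hemoglobin (mg/mL) is taken from a standard curve. Three implants per mouse, n = 6 per group.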

Gallus gallus [2] = organism: Gallus gallus; experiment: Antiangiogenesis of fertilized chicken egg membrane assessed as inhibition of FGF-induced blood vessel formation at 10 ug/CAM after 48 hrs by CAM assay; procedure, shortened: as §1

| SMILES | Activity (Gallus gallus [1]) | Activity (Mus musculus) | inhibition (Gallus gallus [2]) |
| --- | --- | --- | --- |
| N[C@@H](Cc1cc(I)c(Oc2cc(I)c(O)c(I)c2)c(I)c1)C(=O)O [LEVOTHYROXINE] | 88% | 100% | – |
| CCCC(=O)NC(Cc1cc(I)c(Oc2cc(I)c(O)c(I)c2)c(I)c1)C(=O)O (configuration not stated) | 34% | 62% | – |
| CCNC(Cc1cc(I)c(Oc2cc(I)c(O)c(I)c2)c(I)c1)C(=O)OCC (configuration not stated) | – | – | 38% |
| CCNC(Cc1cc(I)c(Oc2cc(I)c(O)c(I)c2)c(I)c1)C(=O)O (configuration not stated) | 86% | 45% | – |
| CC(=O)NC(Cc1cc(I)c(Oc2cc(I)c(OC(C)=O)c(I)c2)c(I)c1)C(=O)O (configuration not stated) | 67% | 95% | – |
| CC(C)[Si](OC(=O)C(Cc1cc(I)c(Oc2cc(I)c(OCC3CO3)c(I)c2)c(I)c1)NC(=O)OC(C)(C)C)(C(C)C)C(C)C (configuration not stated) | 34% | 0% | – |
| CNC(Cc1cc(I)c(Oc2cc(I)c(O)c(I)c2)c(I)c1)C(=O)O (configuration not stated) | 44% | 87% | – |
| CC(C)[Si](OC(=O)C(Cc1cc(I)c(Oc2cc(I)c(O)c(I)c2)c(I)c1)NC(=O)OC(C)(C)C)(C(C)C)C(C)C (configuration not stated) | 4% | 0% | – |
| CC(C)(C)OC(=O)NC(Cc1cc(I)c(Oc2cc(I)c(OCC3CO3)c(I)c2)c(I)c1)C(=O)OCC1CO1 (configuration not stated) | 56% | 0% | – |
